Consider 22 compounds from ChEMBL document CHEMBL1157696, “New oxapolycyclic cage amines with NMDA receptor antagonist and trypanocidal activities” (Bioorg Med Chem, 2010).

Activity calls are given as the source filed them. The calls are words filed in the database; no cut-off is given here.

Experiment [1] concerns the target Glutamate NMDA receptor. Briefly: Antagonist activity at NMDA receptor in rat cerebellar granule neurons assessed as inhibition of glutamate-induced increase in intracellular calcium level by fluorometric assay. Type of experiment: functional, cell-based. Summed up: (§1)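 Primary cerebellar granule neuron cultures on poly-L-lysine-coated glass coverslips, used after 7–14 days in vitro. Cells loaded with 6 µM Fura-2 AM for 45 min, then read fluorometrically in Locke-Hepes buffer at 37 °C under mild agitation. Cumulative increasing compound concentrations added after glutamate (100 µM, with 10 µM glycine) or NMDA challenge. Inhibition percentages fitted by variable-slope non-linear regression. At least three experiments on three culture batches.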

The target of experiment [2] is Glutamate NMDA receptor. The experiment is described as follows: Antagonist activity at NMDA receptor in rat cerebellar granule neurons assessed as inhibition of NMDA-induced increase in intracellular calcium level by fluorometric assay. It counts as functional, cell-based. The essentials: as §1
Experiment [3] concerns Trypanosoma brucei. Briefly: Trypanocidal activity against Trypanosoma brucei 427 bloodstream form assessed as decrease in cell density after 48 hrs by hemocytometry. It counts as functional, organism-based. As to conditions: Trypanosoma brucei, 427, 48 h. The essentials: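 Bloodstream-form T. brucei strain 427 kept at 37 °C in modified Iscove's medium, pH 7.4. Parasites grown 48 h across a range of drug concentrations, starting at 0.5 × 10⁴ cells/mL. Densities counted by hemocytometer and expressed as percent of control growth to derive IC50 and IC90. Performed in triplicate.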

The test system of experiment [4] is Trypanosoma brucei. The experiment is described as follows: Ratio of compound to amantadine activity against Trypanosoma brucei 427 bloodstream form. It counts as functional.
For experiment [5], the species on record is Mus musculus. Briefly: Inhibition of MAO in mouse cortex at 10 uM by tube luminometry. The essentials: (§2)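 MAO-Glo luminescent assay of non-specific MAO activity. Enzyme source was a crude mitochondrial preparation from NIH Swiss mouse cortex. Compounds tested at 10 and 50 µM.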
Experiment [6] has as its system Trypanosoma brucei. Briefly: Trypanocidal activity against Trypanosoma brucei 427 bloodstream form assessed as decrease in cell density at 5 ug/mL after 48 hrs by hemocytometry. Type of experiment: functional, organism-based.
For experiment [7], the species on record is Mus musculus. Briefly: Inhibition of MAO in mouse cortex at 50 uM by tube luminometry. Summed up: as §2

In the case of `CCC12CC3CC(NCc4ccccc4)(CC(C1)c1ccccc13)O2`, the half-maximal inhibitory concentration (IC50) on Glutamate NMDA receptor [1] was over 500 µM; on Glutamate NMDA receptor [2], over 200 µM; in the experiment on Trypanosoma brucei [3], 13.9 µM. Further, the concentration for an effect of 90% (IC90) in the experiment with Trypanosoma brucei [3] is 19.9 µM. In addition, the Ratio result in the experiment with Trypanosoma brucei [4] was “>=10”.

Compound `C#CCN(C)[C@H](C)Cc1ccccc1` displayed an inhibition in the experiment listed under Mus musculus [5] of 85.5%.

`c1ccc(CNC23CC4CC(CC(C2)c2ccccc24)O3)cc1`: the concentration for half-maximal inhibition (IC50) on Glutamate NMDA receptor [1] was over 500 µM; on Glutamate NMDA receptor [2], over 200 µM. Besides, the result with Trypanosoma brucei [6] was inactive.

On to `C#CCNC12CC3CC(CC(C1)c1ccccc13)O2`, for which the IC50 at Glutamate NMDA receptor [1] came out at 115 µM; on Glutamate NMDA receptor [2], 34 µM. In addition, the inhibition entry in the experiment filed under Mus musculus [5] and in the experiment filed under Mus musculus [7] was “inactive” each time. In addition, the result in the experiment with Trypanosoma brucei [6] was inactive.

Regarding `NC12CC3CC(CC(C1)c1ccccc13)O2`, the 50% inhibitory concentration (IC50) at Glutamate NMDA receptor [1] was found to be 408 µM; at Glutamate NMDA receptor [2], 35 µM. The result in the experiment on Trypanosoma brucei [6] was inactive.

For `CC(N)C12CC3CC(CC(C3)C1)C2` (stereo not given) [RIMANTADINE], in the experiment on Trypanosoma brucei [3], the IC90 came out at 14 µM.

On to `CNC12CC3CC(CC(C1)c1ccccc13)O2`, for which the values for the half-inhibitory concentration (IC50) at Glutamate NMDA receptor [1] and on Glutamate NMDA receptor [2] were 28 µM and 6 µM, respectively. For the same compound, the result with Trypanosoma brucei [6] was inactive.

For the compound `CC12CC3CC(C)(C1)CC(N)(C3)C2` [MEMANTINE], in the experiment with Trypanosoma brucei [3], the half-inhibitory concentration (IC50) came to 13.8 µM and the 90% effect concentration (IC90) is 21.4 µM.

Turning to `CCN(CC)C12CC3CC(C)(CC(C1)c1ccccc13)O2`, the IC50 is 22 µM on Glutamate NMDA receptor [1] and 7.7 µM at Glutamate NMDA receptor [2]. The result with Trypanosoma brucei [6] was inactive.

In the case of `CCN(CC)C12CC3CC(CC(C1)c1ccccc13)O2`, the concentration for half-maximal inhibition (IC50) on Glutamate NMDA receptor [1] stood at 96 µM; on Glutamate NMDA receptor [2], 14 µM.

`c1ccc2c(c1)C1CC3CC2CC(N2CCCCC2)(C1)O3`: the IC50 was 168 µM at Glutamate NMDA receptor [1] and 30 µM at Glutamate NMDA receptor [2].

As to `CC12CC3CC(N)(CC(C1)c1ccccc13)O2`, the IC50 on Glutamate NMDA receptor [1] stood at 167 µM; on Glutamate NMDA receptor [2] it was 98 µM. In the experiment on Trypanosoma brucei [6], the result was inactive.

As for `NC(=O)CNC12CC3CC(CC(C1)c1ccccc13)O2`, the IC50 on Glutamate NMDA receptor [1] was over 500 µM; on Glutamate NMDA receptor [2], over 200 µM. Moreover, the inhibition result in the experiment listed under Mus musculus [5] and in the experiment listed under Mus musculus [7] was “inactive” throughout. Moreover, in the experiment with Trypanosoma brucei [6], the result was inactive.

`c1ccc(CN(Cc2ccccc2)C23CC4CC(CC(C2)c2ccccc24)O3)cc1`: the half-inhibitory concentration (IC50) was over 500 µM at Glutamate NMDA receptor [1] and over 200 µM on Glutamate NMDA receptor [2]. In the experiment on Trypanosoma brucei [6], the result was inactive.

Consider `CN(Cc1ccccc1)C12CC3CC(CC(C1)c1ccccc13)O2`, for which the figures for the IC50 at Glutamate NMDA receptor [1] and at Glutamate NMDA receptor [2] were over 500 µM and over 200 µM, respectively. Further, the result in the experiment on Trypanosoma brucei [6] was inactive.

On to `CCC12CC3CC(N)(CC(C1)c1ccccc13)O2`, for which the IC50 is over 500 µM on Glutamate NMDA receptor [1] and over 200 µM at Glutamate NMDA receptor [2]. Moreover, in the experiment with Trypanosoma brucei [6], the result was inactive.

Consider `C#CCNC12CC3CC(CC)(CC(C1)c1ccccc13)O2`, for which the half-maximal inhibitory concentration (IC50) is over 500 µM at Glutamate NMDA receptor [1], over 200 µM on Glutamate NMDA receptor [2] and 15.2 µM in the experiment on Trypanosoma brucei [3]. Further, the inhibition result in the experiment listed under Mus musculus [5] and in the experiment filed under Mus musculus [7] was “inactive” in each case. Further, the IC90 in the experiment with Trypanosoma brucei [3] turned out to be 25.6 µM. Moreover, the Ratio entry in the experiment on Trypanosoma brucei [4] is given as “>=10”.

For the compound `C#CCN(CC#C)C12CC3CC(CC)(CC(C1)c1ccccc13)O2`, the IC50 at Glutamate NMDA receptor [1] is over 500 µM; on Glutamate NMDA receptor [2] it was over 200 µM; in the experiment with Trypanosoma brucei [3] it was 14.6 µM. Besides, the inhibition result in the experiment filed under Mus musculus [5] and in the experiment filed under Mus musculus [7] was “inactive” each time. The IC90 in the experiment on Trypanosoma brucei [3] turned out to be 24.1 µM. In addition, in the experiment with Trypanosoma brucei [4], the Ratio result is listed as “>=10”.

In the case of `CN(C)C12CC3CC(C)(CC(C1)c1ccccc13)O2`, the half-inhibitory concentration (IC50) at Glutamate NMDA receptor [1] worked out at 7.7 µM; at Glutamate NMDA receptor [2], 3.9 µM. The result in the experiment on Trypanosoma brucei [6] was inactive.

`CN(C)C12CC3CC(CC(C1)c1ccccc13)O2`: the concentration for half-maximal inhibition (IC50) on Glutamate NMDA receptor [1] was found to be 39 µM; at Glutamate NMDA receptor [2], 3.8 µM. Also, in the experiment on Trypanosoma brucei [6], the result was inactive.

On to `C#CCN(CC#C)C12CC3CC(CC(C1)c1ccccc13)O2`, for which the IC50 on Glutamate NMDA receptor [1] was over 500 µM; on Glutamate NMDA receptor [2] it was over 200 µM. Moreover, the inhibition entry in the experiment filed under Mus musculus [5] and in the experiment listed under Mus musculus [7] was “inactive” each time. The outcome in the experiment on Trypanosoma brucei [6] was inactive.

For `c1ccc(CCNC23CC4CC(CC(C2)c2ccccc24)O3)cc1`, the concentration for half-maximal inhibition (IC50) is over 500 µM on Glutamate NMDA receptor [1] and over 200 µM at Glutamate NMDA receptor [2]. In the experiment with Trypanosoma brucei [6], the outcome was inactive.
